High-throughput results as filed in PubChem BioAssay.
PKD1 inh = inhibitors of human PKD1 kinase. Q15139. inhibition, % (test concentration not listed). PKD1 kinase fluorescence polarization assay. 200,000 tested, 0.056% active
Arbovirus inh = blocks arbovirus infection | inhibition, % at 10 µM | arbovirus infection cell-based antiviral screen | 200,000 tested, 0.37% active; in the data active = inhibition above about 30%
Wee1 stabilizer = blocks degradation of human Wee1 kinase. HeLa Luc-Wee1K328M stability, luciferase luminescence; 100% = proteasome inhibitor MG132 effect. reporter increase, % at 5 µM. 220,000 tested, 1.2% active. AID 1321;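 active = activation above the mean of all tested compounds plus 3 SD, set per screening run, cut at about 8.8% in these data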;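 note: cells exposed to compound for 20 h before luminescence read; 0% = DMSO alone and 100% = MG132 at 30 µM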
Target sequence (P30291 whole entry K328M): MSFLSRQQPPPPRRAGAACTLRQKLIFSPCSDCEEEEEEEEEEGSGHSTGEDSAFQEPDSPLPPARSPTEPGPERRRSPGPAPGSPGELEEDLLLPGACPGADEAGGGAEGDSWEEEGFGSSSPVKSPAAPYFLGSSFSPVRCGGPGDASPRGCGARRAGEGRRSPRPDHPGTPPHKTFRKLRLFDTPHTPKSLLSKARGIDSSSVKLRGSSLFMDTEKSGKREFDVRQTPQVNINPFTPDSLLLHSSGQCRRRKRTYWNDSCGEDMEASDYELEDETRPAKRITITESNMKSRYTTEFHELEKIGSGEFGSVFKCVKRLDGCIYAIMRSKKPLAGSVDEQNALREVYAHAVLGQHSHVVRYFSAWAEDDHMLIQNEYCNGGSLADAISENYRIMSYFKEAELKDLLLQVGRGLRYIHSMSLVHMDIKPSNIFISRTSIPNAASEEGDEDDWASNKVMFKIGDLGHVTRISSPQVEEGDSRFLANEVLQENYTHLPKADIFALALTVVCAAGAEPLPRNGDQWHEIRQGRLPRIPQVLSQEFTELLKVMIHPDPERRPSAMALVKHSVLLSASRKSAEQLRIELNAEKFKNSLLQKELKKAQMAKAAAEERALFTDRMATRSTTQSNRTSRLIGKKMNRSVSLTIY
L major viab = inhibitors of Leishmania major promastigote growth; Leishmania major promastigotes, resazurin fluorescence viability; inhibition, % at 10 µM; 200,000 tested, 9% active;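 note: promastigotes grown with compound for 44 hours at 28 °C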
Rad51 HR inh = blocks human Rad51 in homologous recombination | inhibition, % at 10 µM | hRad51 DNA strand exchange, fluorescence dequenching | 200,000 tested, 0.085% active | Q06609;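 active = inhibition above 40% at the single screening dose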;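 note: 0% = DMSO control wells and 100% = blanks with heterologous ssDNA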
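Test system: preformed human Rad51 ssDNA filaments. Compound dosing: single dose, 10 µM final compound. Incubation: filaments 15 min 37 °C, then compound 30 min. Technique: FRET fluorescence dequenching, excitation 485 nm, emission 520 nm. Read-out basis: percent inhibition from fluorescence, normalised to plate control and blank means. Benchmarks: plate controls and plate blanks.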
CHOP inhibitor = blocks CHOP induction under ER stress | CHO-K1 CHOP-promoter luciferase, tunicamycin-induced, 15-18 h | inhibition, % at 10 µM | 220,000 tested, 3.8% active | AID 2732;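 active = compounds that reduced the stress-induced luciferase reporter signal by more than about 70% of percent inhibition, limit read from the data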;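 note: 0% = tunicamycin plus vehicle and 100% = wells without tunicamycin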
Active calls of the source: *; nt = no result shown. The list is not random: actives were taken first. Their share in the collection is about 12%. Cut-off read from the data, not from the text of the source, unless noted: active = inhibition above about 50%; inactive = the rest.

SMILES	PKD1 inh	Arbovirus inh	Wee1 stabilizer	L major viab	Rad51 HR inh	CHOP inhibitor
COc1ccc(CN2CCOCC2)cc1	-6	-9	0	2	6	1
COc1ccc(/C=N/NC(=O)CSc2nnc(CCCc3ccc(OC)c(C)c3)o2)cc1	-7	-4	0	12	2	70*
C=C(C)COc1ccc(-c2n[nH]c(C)c2-c2ccc(OC)c(OC)c2)c(O)c1	nt	nt	6	nt	13	-3
O=c1[nH]c(SCc2ccccc2)nc2[nH]ncc12	-9	-15	1	-5	nt	16
CN1CCCN(S(=O)(=O)c2ccc(Cl)c(Cl)c2)CC1	-4	-18	2	82*	7	31
Cc1nc(Nc2nc3ccccc3o2)nc2c1CCC2	1	-6	1	1	3	18
Cc1cc2c(cc1C)C(c1ccsc1)CC(=O)N2 (configuration not stated)	-4	-9	0	8	nt	13
Cc1ccc(OCC(=O)NC(=S)Nc2ccc(Br)cn2)cc1C	4	-3	-4	-9	-3	39
BrC(/C=N/Nc1nc(N2CCOCC2)nc(N2CCOCC2)n1)=C/c1ccccc1	-16	3	-2	10	-4	82*
Cc1ccc(S(=O)(=O)N2CCN(C(C)C(=O)Nc3ccccc3-c3ccccc3)CC2)cc1 (configuration not stated)	2	13	2	94*	5	24
Cc1nc(SCc2ccccc2)c([N+](=O)[O-])[nH]1	-4	8	7	54*	-1	-10
O=C(/C=C/c1ccc([N+](=O)[O-])cc1)N1CCN(S(=O)(=O)c2cccs2)CC1	nt	nt	-1	nt	13	19
Cc1ccc(C(=O)Nc2ccccc2C(=O)N2CC3(C)CC2CC(C)(C)C3)cc1 (configuration not stated)	-4	-12	2	18	-2	93*
COc1ccc(C(=O)CSc2nc3[nH]ncc3c(=O)[nH]2)cc1	-6	3	0	-7	1	0
CCOc1ccc2nc(C)cc(Nc3ccc4c(c3)OCCO4)c2c1	9	-44	5	101*	-1	-61
Clc1cccc(COn2c(-c3ccc(Cl)cc3Cl)nc3ncccc32)c1	0	-20	-1	100*	8	74*
COc1ccc(C(=O)N/N=C/c2cccc3cccnc23)cc1	3	-31	-3	97*	nt	32
CC(C)(C)c1ccc(OCC(=O)NCc2ccco2)cc1	-15	-3	-2	71*	3	14
CCOC(=O)C1=C(C)Nc2nc(SCC)nn2C1c1ccc(OC)cc1 (configuration not stated)	2	-5	-1	2	1	45
Cc1nc([N+](=O)[O-])c(Sc2nc3ccccc3n2C)n1Cc1ccccc1	-4	-29	3	96*	-3	9
O=C(CN1CCN(Cc2ccc3c(c2)OCO3)CC1)N1CCc2[nH]c3ccc(F)cc3c2C1	-6	-11	-2	99*	-2	26
Cn1c(=O)c2c(nc(SCc3nn[nH]n3)n2Cc2ccccc2F)n(C)c1=O	0	-1	-2	4	-4	-3
CCSc1nc(C)cc(C)c1S(=O)(=O)c1ccccc1C	-6	-4	1	88*	-13	71*
CC1CCCCN1S(=O)(=O)c1ccc(N(C(=O)c2cnccn2)C(C(=O)NC2CCCC2)c2cccs2)cc1 (configuration not stated)	-6	0	-3	93*	10	6
Cc1cc(C(=O)CSc2nnc(-c3ccc(F)cc3)o2)c(C)n1CC1CCCO1 (configuration not stated)	4	16	-2	2	4	93*
SMILES	PKD1 inh	Arbovirus inh	Wee1 stabilizer	L major viab	Rad51 HR inh	CHOP inhibitor
CSc1nc2ncc3c(n2n1)CC(C)(C)CC3=O	-1	2	8.9*	-6	15	10
O=C1NC(c2cccs2)Nc2sc3c(c21)CCCC3 (configuration not stated)	-7	5	8.9*	3	-2	-1
O=C(C1=C(O)/C(=C/c2ccc(O)cc2)CCC1)C(F)(F)F	-6	0	-1	56*	5	8
CCOC(=O)N1CCN(c2nc(N(c3ccccc3)c3ccccc3)nc(-n3ccnc3)n2)CC1	nt	nt	2	nt	nt	10
CC(C)C(=O)Nc1nnc(CSCc2ccccc2F)s1	-6	1	1	91*	-2	-1
O=c1oc2cc(Oc3c([N+](=O)[O-])cc(C(F)(F)F)cc3[N+](=O)[O-])ccc2c2c1CCCC2	3	3	0	13	-5	95*
COc1ccc(N(C(=O)/C=C/c2ccccc2)C2=CC3CCC(C2)N3C)cc1 (configuration not stated)	nt	nt	0	nt	-7	8
S=C(NN=C1C2CC3CC(C2)CC1C3)Nc1ccccc1	-3	3	1	99*	7	-48
COc1cccc(NC(=O)c2ccc(CN3CCOCC3)cc2)c1	-6	-2	3	-1	nt	-7
CCOc1ccccc1NC(=O)CC1Nc2cc(C)c(C)cc2NC1=O (configuration not stated)	-7	10	4	5	-8	20
O=C1N=c2ccccc2=C1c1sc(=S)n(NC(=O)c2ccccc2)c1O	nt	nt	-4	nt	11	94*
O=C(Nc1nc2ccccc2n1CCN1CCCCC1)c1ccco1	-11	1	-1	0	-8	16
OC12CCCCC1C(c1ccc3c(c1)OCO3)N(Cc1ccc(F)cc1)CC2 (configuration not stated)	-5	-24	1	42	6	90*
CC1CCN(Cc2cc(=O)oc3ccc4ccccc4c23)CC1	nt	nt	0	nt	8	-2
OC(COCc1ccccc1)CN1CCN(Cc2ccc3c(c2)OCO3)CC1 (configuration not stated)	-6	0	1	90*	-6	13
CCCCCCN(C(=O)CCCCCN1C(=O)NC(c2ccc(-c3ccccc3)cc2)C(C(=O)OCc2ccccc2)=C1C)C(C(=O)NCCCC)c1ccc(O)c(C(=O)OC)c1 (configuration not stated)	nt	nt	nt	nt	2	6
CN1CCN(C(=S)C(=O)Nc2ccc(Br)cc2)CC1	-4	3	3	-5	2	6
Cc1cc(N)c(-n2cc3c(=O)n(C)c(=O)n(C)c3c2)cc1C	11	0	3	62*	-6	-3
CCN(c1ccccc1)S(=O)(=O)c1ccc(C(=O)Oc2ccc(C(C)=O)cc2)cc1	-2	-5	1	50*	-3	24
O=C(Nc1nc(=O)c2ccccc2s1)c1ccc(F)cc1	-15	-4	3	0	1	91*
OC(COCc1ccccc1)CN1CCCC1 (configuration not stated)	-1	0	1	2	-1	-5
C(=N\c1nc2ccccc2n1CCN1CCCCC1)/c1cccs1	-1	14	1	53*	-7	-1
S=C(NCCN1CCOCC1)Nc1ccc(Cl)c(Cl)c1	-7	8	-2	55*	11	-15
